Source: ChEMBL document CHEMBL1141780, “Diterpenoid, steroid, and triterpenoid agonists of liver X receptors from diversified terrestrial plants and marine sources” (J Nat Prod, 2005)

target: T1, Oxysterols receptor LXR-alpha (Homo sapiens) (UniProt Q13133); assay: Displacement of [3H2]F3-methyl AA from human recombinant LXRalpha expressed in Escherichia coli BL21 cells at 100 uM; conditions: not given
T1 sequence (whole entry): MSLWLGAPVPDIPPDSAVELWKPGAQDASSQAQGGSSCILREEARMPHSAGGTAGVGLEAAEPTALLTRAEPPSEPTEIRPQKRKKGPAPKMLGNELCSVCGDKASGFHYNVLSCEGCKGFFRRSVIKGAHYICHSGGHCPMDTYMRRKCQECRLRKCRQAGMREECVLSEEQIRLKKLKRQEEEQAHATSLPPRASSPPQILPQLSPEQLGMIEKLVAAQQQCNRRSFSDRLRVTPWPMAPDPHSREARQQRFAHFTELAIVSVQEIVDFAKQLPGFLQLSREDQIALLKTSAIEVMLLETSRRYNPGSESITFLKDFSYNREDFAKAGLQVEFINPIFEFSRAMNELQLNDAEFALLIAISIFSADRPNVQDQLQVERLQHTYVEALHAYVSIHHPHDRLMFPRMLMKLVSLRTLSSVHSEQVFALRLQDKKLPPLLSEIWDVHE

SMILES | Activity
CC(C)CC[C@@H](O)[C@@H](C)[C@H]1CC[C@H]2[C@@H]3CC=C4C[C@@H](O)CC[C@]4(C)[C@H]3CC[C@]12C [22(R)-HYDROXYCHOLESTEROL] | 70%

target: T2, Oxysterols receptor LXR-beta (Homo sapiens) (UniProt P55055); assay: Displacement of [3H2]F3-methyl AA from human recombinant LXRbeta expressed in Escherichia coli BL21 cells at 100 uM; conditions: not given
T2 sequence (whole entry): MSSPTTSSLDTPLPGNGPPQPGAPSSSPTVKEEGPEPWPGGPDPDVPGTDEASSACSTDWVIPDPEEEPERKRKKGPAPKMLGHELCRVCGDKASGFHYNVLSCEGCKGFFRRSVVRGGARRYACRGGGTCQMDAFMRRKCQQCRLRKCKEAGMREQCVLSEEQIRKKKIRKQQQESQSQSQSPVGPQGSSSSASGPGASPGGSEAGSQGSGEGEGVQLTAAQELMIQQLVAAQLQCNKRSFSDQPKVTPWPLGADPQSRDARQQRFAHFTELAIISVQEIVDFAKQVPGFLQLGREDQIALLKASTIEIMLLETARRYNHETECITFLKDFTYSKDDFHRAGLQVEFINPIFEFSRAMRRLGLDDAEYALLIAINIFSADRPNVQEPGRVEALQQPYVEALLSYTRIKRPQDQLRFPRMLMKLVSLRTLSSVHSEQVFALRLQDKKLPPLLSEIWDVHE

SMILES | Activity
CC(C)CC[C@@H](O)[C@@H](C)[C@H]1CC[C@H]2[C@@H]3CC=C4C[C@@H](O)CC[C@]4(C)[C@H]3CC[C@]12C [22(R)-HYDROXYCHOLESTEROL] | 60%

target: T3, Oxysterols receptor LXR-alpha (Homo sapiens, UniProt Q13133); assay: Agonist activity at human recombinant LXRalpha expressed in Escherichia coli BL21 cells assessed as association of recombinant SRC1 to LXRalpha ligand binding domain by HTRF assay; conditions: not given
T3 sequence (Q13133 whole entry): T1 sequence (whole entry)

SMILES | EC50
C/C(=C\CC[C@@H](C)[C@H]1CC[C@@]2(C)[C@@H]3CC=C4[C@@H](CC[C@@H](O)C4(C)C)[C@]3(C)CC[C@]12C)C(=O)O [ROSACEA ACID B] | > 50 µM
C=C(C)[C@@H]1CC[C@]2(C(=O)O)CC[C@]3(C)[C@H](CC[C@@H]4[C@@]5(C)CC[C@H](O)C(C)(C)[C@@H]5CC[C@]43C)[C@@H]12 [BETULINIC ACID] | > 50 µM
CC(C)CC[C@@H](O)[C@@H](C)[C@H]1CC[C@H]2[C@@H]3CC=C4C[C@@H](O)CC[C@]4(C)[C@H]3CC[C@]12C [22(R)-HYDROXYCHOLESTEROL] | > 15 µM
C=C[C@@]1(C)CC=C2[C@@H](CC[C@@H]3[C@](C)(C(=O)NCC45CC6CC(CC(C6)C4)C5)CCC[C@@]23C)C1 | > 50 µM
C[C@]1(C(=O)O)CCC[C@]2(C)c3cc(O)ccc3CC[C@@H]12 [PODOCARIC ACID] | > 50 µM
C=C[C@@]1(C)CC=C2[C@@H](CC[C@@H]3[C@](C)(C(=O)O)CCC[C@@]23C)C1 | 0.18 µM
CC(=O)Oc1ccc2c(c1)[C@@]1(C)CCC[C@](C)(C(=O)OC(=O)[C@@]3(C)CCC[C@]4(C)c5cc(OC(C)=O)ccc5CC[C@@H]34)[C@@H]1CC2 [ACETYL PODOCARPIC ACID ANHYDRIDE] | 0.001 µM

target: T4, Oxysterols receptor LXR-beta (Homo sapiens, UniProt P55055); assay: Agonist activity at human recombinant LXRbeta expressed in Escherichia coli BL21 cells assessed as association of recombinant SRC1 to LXRbeta ligand binding domain by HTRF assay; conditions: not given
T4 sequence (P55055 whole entry): T2 sequence (whole entry)

SMILES | EC50
C/C(=C\CC[C@@H](C)[C@H]1CC[C@@]2(C)[C@@H]3CC=C4[C@@H](CC[C@@H](O)C4(C)C)[C@]3(C)CC[C@]12C)C(=O)O [ROSACEA ACID B] | > 50 µM
C=C(C)[C@@H]1CC[C@]2(C(=O)O)CC[C@]3(C)[C@H](CC[C@@H]4[C@@]5(C)CC[C@H](O)C(C)(C)[C@@H]5CC[C@]43C)[C@@H]12 [BETULINIC ACID] | > 50 µM
CC(C)CC[C@@H](O)[C@@H](C)[C@H]1CC[C@H]2[C@@H]3CC=C4C[C@@H](O)CC[C@]4(C)[C@H]3CC[C@]12C [22(R)-HYDROXYCHOLESTEROL] | > 15 µM
C=C[C@@]1(C)CC=C2[C@@H](CC[C@@H]3[C@](C)(C(=O)NCC45CC6CC(CC(C6)C4)C5)CCC[C@@]23C)C1 | > 50 µM
C[C@]1(C(=O)O)CCC[C@]2(C)c3cc(O)ccc3CC[C@@H]12 [PODOCARIC ACID] | > 50 µM
C=C[C@@]1(C)CC=C2[C@@H](CC[C@@H]3[C@](C)(C(=O)O)CCC[C@@]23C)C1 | > 50 µM
CC(=O)Oc1ccc2c(c1)[C@@]1(C)CCC[C@](C)(C(=O)OC(=O)[C@@]3(C)CCC[C@]4(C)c5cc(OC(C)=O)ccc5CC[C@@H]34)[C@@H]1CC2 [ACETYL PODOCARPIC ACID ANHYDRIDE] | < 0.003 µM

target: T1, Oxysterols receptor LXR-alpha (Homo sapiens); assay: Activity of human recombinant LXRalpha ligand binding domain-mediated transcriptional activity in human HEK293 cells with Gal4 reporter plasmid by luciferase reporter assay; assay type: cell-based; conditions: not given
Method in brief: (§1)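 Cell-based transactivation in HEK-293 cells with chimeric constructs: yeast Gal4 DNA-binding domain fused to the hinge region and LBD of LXRα or LXRβ. Agonist activity is read as fold induction over DMSO control.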

SMILES | fold change (FC)
CC(C)CC[C@@H](O)[C@@H](C)[C@H]1CC[C@H]2[C@@H]3CC=C4C[C@@H](O)CC[C@]4(C)[C@H]3CC[C@]12C [22(R)-HYDROXYCHOLESTEROL] | 4
CC(=O)Oc1ccc2c(c1)[C@@]1(C)CCC[C@](C)(C(=O)OC(=O)[C@@]3(C)CCC[C@]4(C)c5cc(OC(C)=O)ccc5CC[C@@H]34)[C@@H]1CC2 [ACETYL PODOCARPIC ACID ANHYDRIDE] | 50

target: T1, Oxysterols receptor LXR-alpha (Homo sapiens); assay: Activity of human recombinant LXRalpha ligand binding domain-mediated transcriptional activity in human HEK293 cells with Gal4 reporter plasmid at 100 uM by luciferase reporter assay; assay type: cell-based; conditions: not given; method in brief: as §1

SMILES | fold change (FC)
C=C[C@@]1(C)CC=C2[C@@H](CC[C@@H]3[C@](C)(C(=O)O)CCC[C@@]23C)C1 | 15.9

target: T2, Oxysterols receptor LXR-beta (Homo sapiens); assay: Activity of human recombinant LXRbeta ligand binding domain-mediated transcriptional activity in human HEK293 cells with Gal4 reporter plasmid by luciferase reporter assay; assay type: cell-based; conditions: not given; method in brief: as §1

SMILES | fold change (FC)
CC(C)CC[C@@H](O)[C@@H](C)[C@H]1CC[C@H]2[C@@H]3CC=C4C[C@@H](O)CC[C@]4(C)[C@H]3CC[C@]12C [22(R)-HYDROXYCHOLESTEROL] | 8
CC(=O)Oc1ccc2c(c1)[C@@]1(C)CCC[C@](C)(C(=O)OC(=O)[C@@]3(C)CCC[C@]4(C)c5cc(OC(C)=O)ccc5CC[C@@H]34)[C@@H]1CC2 [ACETYL PODOCARPIC ACID ANHYDRIDE] | 85

target: T2, Oxysterols receptor LXR-beta (Homo sapiens); assay: Activity of human recombinant LXRbeta ligand binding domain-mediated transcriptional activity in human HEK293 cells with Gal4 reporter plasmid at 100 uM by luciferase reporter assay; assay type: cell-based; conditions: not given; method in brief: as §1

SMILES | fold change (FC)
C=C[C@@]1(C)CC=C2[C@@H](CC[C@@H]3[C@](C)(C(=O)O)CCC[C@@]23C)C1 | 5.6

target: T2, Oxysterols receptor LXR-beta (Homo sapiens); conditions: BL21

SMILES | LC50
C/C(=C\CC[C@@H](C)[C@H]1CC[C@@]2(C)[C@@H]3CC=C4[C@@H](CC[C@@H](O)C4(C)C)[C@]3(C)CC[C@]12C)C(=O)O [ROSACEA ACID B] | 0.39 µM
C=C(C)[C@@H]1CC[C@]2(C(=O)O)CC[C@]3(C)[C@H](CC[C@@H]4[C@@]5(C)CC[C@H](O)C(C)(C)[C@@H]5CC[C@]43C)[C@@H]12 [BETULINIC ACID] | > 25 µM
C=C[C@@]1(C)CC=C2[C@@H](CC[C@@H]3[C@](C)(C(=O)NCC45CC6CC(CC(C6)C4)C5)CCC[C@@]23C)C1 | > 50 µM
C[C@]1(C(=O)O)CCC[C@]2(C)c3cc(O)ccc3CC[C@@H]12 [PODOCARIC ACID] | > 50 µM
C=C[C@@]1(C)CC=C2[C@@H](CC[C@@H]3[C@](C)(C(=O)O)CCC[C@@]23C)C1 | 1.49 µM
CC(=O)Oc1ccc2c(c1)[C@@]1(C)CCC[C@](C)(C(=O)OC(=O)[C@@]3(C)CCC[C@]4(C)c5cc(OC(C)=O)ccc5CC[C@@H]34)[C@@H]1CC2 [ACETYL PODOCARPIC ACID ANHYDRIDE] | 0.001 µM
